Data reported in ChEMBL document CHEMBL1833940, “Discovery of 3-(2,6-dichloro-3,5-dimethoxy-phenyl)-1-{6-[4-(4-ethyl-piperazin-1-yl)-phenylamino]-pyrimidin-4-yl}-1-methyl-urea (NVP-BGJ398), a potent and selective inhibitor of the fibroblast growth factor receptor family of receptor tyrosine kinase” (J Med Chem, 2011).
Active and inactive are the calls of the source. The calls are words filed in the database; no cut-off is given here.

Assays:
[1] = biological target: Tyrosine-protein kinase ZAP-70 (Homo sapiens, UniProt P43403); assay: Inhibition of recombinant ZAP70
Outline: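 Purified recombinant kinases were tested under optimized conditions with peptide substrates. ATP was set at each kinase's Km. Phosphorylation was read out by microfluidic mobility shift, and IC50 values were determined.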

Rattus norvegicus [2] = assay: Inhibition of FGFR autophosphorylation in RT112 tumour bearing nude Rowett rat assessed as decrease in pMAPK concentration at 8.51 mg/kg, po administered as a single dose after 16 hrs by Western blot analysis; type: functional, organism-based; design: dose 8.51 mg/kg
Outline: (§1)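 RT112 subcutaneous xenografts in female nude Rowett rats (n = 4). Single oral gavage of the monophosphate salt at 4.25 or 8.51 mg/kg (free base equivalents) in acetic acid–acetate buffer pH 4.6/PEG300 (1:1). Tumors were collected at time points up to 24 h, frozen, homogenized and lysed. Western blots probed pFRS2(Tyr196) and pMAPK, with total FRS2, total MAPK or β-tubulin as loading controls.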

[3] = Half life in plasma of RT112/luc1 cells implanted athymic nude mouse at 5 mg/kg, iv by LC/MS/MS analysis; type: ADME, organism-based; design: dose 5 mg/kg, route intravenous
Outline: (§2)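 Female athymic nude mice carried subcutaneous RT112/luc1 tumors (5×10^6 cells, 50% Matrigel; about 300–400 mm3). Dosing was either 5 mg/kg iv by tail vein in NMP/PEG200 (1:9) or 20 mg/kg oral suspension in PEG300/D5W (2:1). Groups of mice (n = 4) were sacrificed at 0.083–24 h. Plasma and tumor levels were measured by LC-MS/MS (LOQ 5 ng/mL, 10 ng/g).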

Cytochrome P450 2D6 = Cytochrome P450 2D6 (Homo sapiens, UniProt P10635); assay: Inhibition of CYP2D6 using AMMC as substrate; type: ADME
Outline: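 Human CYP450 inhibition was measured with isoform-specific fluorogenic probe substrates: CEC for 1A2 and 2C19, MFC for 2C9, AMMC for 2D6. Incubation was at 37 °C with an NADPH-regenerating system in 384-well format. Metabolite was quantified by fluorescence, and IC50 was obtained by curve fitting.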

[4] = Half life in plasma of RT112/luc1 cells implanted athymic nude mouse at 20 mg/kg, po by LC/MS/MS analysis; type: ADME, organism-based; design: dose 20 mg/kg, route oral
Outline: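 Female athymic nude mice carried subcutaneous RT112/luc1 tumors (5 × 10^6 cells in HBSS with 50% Matrigel, right flank; about 300–400 mm3). Dosed by oral gavage at 20 mg/kg as a suspension in PEG300/D5W (2:1, v/v). Groups (n = 4) were sacrificed at 0.083–24 h.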

RT-4 = assay: Antiproliferative activity against human RT4 cells overexpressing wild type FGFR3 after 72 hrs; type: functional, cell-based; settings: RT-4, 72 h
Outline: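 Bladder cancer lines from ATCC or DSMZ were seeded in 96-well plates (RT4, RT112 at 8500 cells/well; others at 5000 cells/well) in growth medium. Compound dilutions or DMSO were added 24 h later and incubated 72 h. Cells were fixed with glutaraldehyde, stained with 0.05% methylene blue and eluted with 3% HCl, then OD650 nm was read.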

[5] = biological target: Serine/threonine-protein kinase PLK1 (Homo sapiens, UniProt P53350); assay: Inhibition of recombinant PLK1
Outline: (§3)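 Purified recombinant kinases under optimized conditions with peptide substrates. ATP was set at each kinase's Km. Phosphorylation was read by microfluidic mobility-shift separation of substrate and product; IC50 determined.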

RT-112 = assay: Antitumor activity against human RT112 cells xenografted in athymic nude mouse assessed as tumor growth inhibition at 10 mg/kg, po administered for 12 days; type: functional, organism-based; design: dose 10 mg/kg
Outline: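 Female HsdNpa:Athymic Nude-nu mice received RT112/luc1 cells (luciferase retroviral line; about 1–2×10^5 cells) into the bladder lumen. Oral treatment started 14 days after inoculation: suspension in PEG300/D5W (2:1) at 10 or 30 mg/kg/qd for 12 days. Tumor burden was measured by IVIS bioluminescence 10 min after iv D-luciferin. T/C was computed from change in light emission; ANOVA with Dunnett's test.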

[6] = biological target: ALK tyrosine kinase receptor (Homo sapiens, UniProt Q9UM73); assay: Inhibition of recombinant ALK
Outline: (§4)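 Purified recombinant kinases under optimized conditions, with peptide substrates and ATP at each kinase's Km. Phosphorylation was read out by microfluidic mobility shift, and IC50 values were obtained.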

Rattus norvegicus [7] = assay: Toxicity in nude Rowett rat xenografted with human RT112 cells assessed as body weight loss at 5 mg/kg, po qd administered for 20 days; type: organism-based, RT-112; design: dose 5 mg/kg, route oral; settings: in vivo, 480 h
Outline: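 Female nude Rowett rats carried subcutaneous RT112 tumors (1 × 10^6 cells in Matrigel), starting at about 100 mm3. The monophosphate salt was gavaged daily for 20 days at 5, 10 or 15 mg/kg (free base) in acetate buffer pH 4.6/PEG300 (1:1), n = 8. Body weight and morbidity were monitored; ANOVA with Dunnett's test.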

[8] = biological target: Serine/threonine-protein kinase mTOR (Homo sapiens, UniProt P42345); assay: Inhibition of recombinant mTOR by luminescent kinase assay
[9] = biological target: Mitogen-activated protein kinase 14 (Homo sapiens, UniProt Q16539); assay: Inhibition of recombinant p38alpha; outline: as §3
Tumour = assay: Dose normalized AUC in tumor of RT112/luc1 cells implanted athymic nude mouse at 5 mg/kg, iv by LC/MS/MS analysis; type: ADME, organism-based, Neoplasm; design: dose 5 mg/kg, route intravenous; settings: in vivo; outline: as §2
[10] = biological target: Receptor tyrosine-protein kinase erbB-2 (Homo sapiens, UniProt P04626); assay: Inhibition of recombinant ERBB2; outline: as §3
[11] = biological target: MAP kinase-interacting serine/threonine-protein kinase 2 (Homo sapiens, UniProt Q9HBH9); assay: Inhibition of recombinant MNK2; outline: as §4
Focal adhesion kinase 1 = Focal adhesion kinase 1 (Homo sapiens, UniProt Q05397); assay: Inhibition of recombinant FAK; outline: as §3
[12] = biological target: Tyrosine-protein kinase CSK (Homo sapiens, UniProt P41240); assay: Inhibition of recombinant CSK; outline: as §4
[13] = biological target: Serine/threonine-protein kinase N2 (Homo sapiens, UniProt Q16513); assay: Inhibition of recombinant PKN2; outline: as §3
[14] = Oral bioavailability in Wistar rat at 10 mg/kg; type: ADME, organism-based; settings: in vivo
Outline: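 Female Wistar rats received 5 mg/kg iv into the femoral vein in NMP/PEG200 (1:9), or the monophosphate salt orally at 10 mg/kg (free base) in acetate buffer pH 4.6/PEG300. Serial sublingual plasma samples were taken from 0.083 to 24 h.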

[15] = Apparent terminal half life in Wistar rat at 5 mg/kg, iv by LC-MS/MS analysis; type: ADME, organism-based; design: dose 5 mg/kg, route intravenous; settings: in vivo, read-out: t1/2 lambda z (converted)
Outline: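 Female Wistar rats. IV: 5 mg/kg into the femoral vein as a solution in NMP/PEG200 (1:9, v/v). Oral: monophosphate salt at 10 mg/kg (free base equivalents) as a solution in acetic acid–acetate buffer pH 4.6/PEG300. Plasma was taken by sublingual bleeding at 0.083–24 h, from staggered groups (n = 4) or one sequentially bled group. Assayed by LC-MS/MS (LOQ 10 ng/mL); noncompartmental analysis.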

Rattus norvegicus [16] = assay: Inhibition of FGFR autophosphorylation in RT112 tumor bearing po dosed nude rowett rat assessed as decrease in pMAPK concentration administered as a single dose by Western blot analysis; type: functional, organism-based; outline: as §1
Rattus norvegicus [17] = species: Rattus norvegicus; assay: Hepatic blood flow in Wistar rat; type: ADME, organism-based, Liver

Sequence of ALK tyrosine kinase receptor (Q9UM73 whole entry): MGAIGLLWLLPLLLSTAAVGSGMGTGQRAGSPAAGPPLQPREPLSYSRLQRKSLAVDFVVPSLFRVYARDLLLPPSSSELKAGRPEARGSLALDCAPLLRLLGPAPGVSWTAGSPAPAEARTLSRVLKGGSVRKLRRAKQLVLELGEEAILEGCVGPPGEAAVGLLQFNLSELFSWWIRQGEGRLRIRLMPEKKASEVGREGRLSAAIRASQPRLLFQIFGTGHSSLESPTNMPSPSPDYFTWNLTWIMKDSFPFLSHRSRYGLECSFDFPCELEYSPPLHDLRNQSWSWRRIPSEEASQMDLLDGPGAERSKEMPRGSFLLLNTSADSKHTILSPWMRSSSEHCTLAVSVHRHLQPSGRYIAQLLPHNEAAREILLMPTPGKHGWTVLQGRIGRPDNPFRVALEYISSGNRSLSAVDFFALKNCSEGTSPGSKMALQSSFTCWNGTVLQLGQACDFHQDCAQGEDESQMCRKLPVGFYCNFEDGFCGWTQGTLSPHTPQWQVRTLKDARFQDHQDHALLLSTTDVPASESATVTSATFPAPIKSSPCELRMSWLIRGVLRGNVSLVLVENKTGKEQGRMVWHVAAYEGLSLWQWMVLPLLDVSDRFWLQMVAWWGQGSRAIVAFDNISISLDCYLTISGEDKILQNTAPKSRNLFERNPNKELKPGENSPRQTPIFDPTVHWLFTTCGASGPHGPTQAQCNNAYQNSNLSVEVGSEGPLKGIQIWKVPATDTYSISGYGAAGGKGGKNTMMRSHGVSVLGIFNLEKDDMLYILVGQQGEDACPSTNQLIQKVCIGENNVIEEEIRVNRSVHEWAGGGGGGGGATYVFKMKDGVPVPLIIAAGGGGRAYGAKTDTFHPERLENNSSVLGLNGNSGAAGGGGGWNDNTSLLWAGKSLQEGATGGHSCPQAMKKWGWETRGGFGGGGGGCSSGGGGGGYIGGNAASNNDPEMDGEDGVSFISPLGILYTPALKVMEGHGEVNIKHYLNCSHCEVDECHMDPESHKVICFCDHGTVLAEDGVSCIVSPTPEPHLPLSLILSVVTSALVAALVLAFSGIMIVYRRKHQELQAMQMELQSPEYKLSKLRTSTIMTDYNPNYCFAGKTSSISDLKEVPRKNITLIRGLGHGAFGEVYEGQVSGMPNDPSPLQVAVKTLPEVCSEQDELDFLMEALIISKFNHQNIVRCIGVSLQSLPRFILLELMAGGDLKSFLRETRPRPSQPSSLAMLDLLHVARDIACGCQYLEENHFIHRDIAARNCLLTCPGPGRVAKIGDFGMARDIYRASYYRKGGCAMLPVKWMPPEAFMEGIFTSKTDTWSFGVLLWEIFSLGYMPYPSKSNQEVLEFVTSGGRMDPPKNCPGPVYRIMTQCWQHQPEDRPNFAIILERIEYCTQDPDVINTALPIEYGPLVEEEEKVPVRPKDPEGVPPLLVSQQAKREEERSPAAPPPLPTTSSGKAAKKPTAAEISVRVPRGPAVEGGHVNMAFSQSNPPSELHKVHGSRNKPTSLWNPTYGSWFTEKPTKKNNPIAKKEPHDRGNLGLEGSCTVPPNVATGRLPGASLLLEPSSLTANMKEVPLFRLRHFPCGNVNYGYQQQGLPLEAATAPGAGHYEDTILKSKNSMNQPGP
Sequence of Mitogen-activated protein kinase 14 (Q16539 whole entry): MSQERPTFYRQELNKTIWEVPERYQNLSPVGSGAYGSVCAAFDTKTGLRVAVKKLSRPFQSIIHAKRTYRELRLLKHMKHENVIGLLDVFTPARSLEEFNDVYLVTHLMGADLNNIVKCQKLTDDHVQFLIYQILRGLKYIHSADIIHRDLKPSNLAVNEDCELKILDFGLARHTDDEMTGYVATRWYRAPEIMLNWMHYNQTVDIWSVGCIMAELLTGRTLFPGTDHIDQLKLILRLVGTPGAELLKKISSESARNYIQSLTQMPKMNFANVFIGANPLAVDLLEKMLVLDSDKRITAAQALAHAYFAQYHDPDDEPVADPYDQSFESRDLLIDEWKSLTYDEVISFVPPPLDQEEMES
Sequence of Tyrosine-protein kinase ZAP-70 (P43403 whole entry): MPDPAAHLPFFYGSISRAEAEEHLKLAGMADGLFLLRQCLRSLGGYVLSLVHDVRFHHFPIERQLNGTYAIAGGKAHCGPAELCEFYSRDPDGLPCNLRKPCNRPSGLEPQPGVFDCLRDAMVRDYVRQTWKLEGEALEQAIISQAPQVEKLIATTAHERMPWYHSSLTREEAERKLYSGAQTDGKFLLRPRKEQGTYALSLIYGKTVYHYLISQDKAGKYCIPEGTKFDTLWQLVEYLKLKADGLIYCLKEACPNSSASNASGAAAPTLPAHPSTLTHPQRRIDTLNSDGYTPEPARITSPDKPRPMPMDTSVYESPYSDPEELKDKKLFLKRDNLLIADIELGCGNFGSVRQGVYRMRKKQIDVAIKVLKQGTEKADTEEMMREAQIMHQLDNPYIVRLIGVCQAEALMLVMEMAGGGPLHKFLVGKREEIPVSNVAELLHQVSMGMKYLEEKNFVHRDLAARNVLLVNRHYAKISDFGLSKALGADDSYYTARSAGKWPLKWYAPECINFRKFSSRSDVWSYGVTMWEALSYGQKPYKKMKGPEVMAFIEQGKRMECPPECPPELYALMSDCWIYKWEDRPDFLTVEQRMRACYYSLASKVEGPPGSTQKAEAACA
Sequence of Serine/threonine-protein kinase N2 (Q16513 whole entry): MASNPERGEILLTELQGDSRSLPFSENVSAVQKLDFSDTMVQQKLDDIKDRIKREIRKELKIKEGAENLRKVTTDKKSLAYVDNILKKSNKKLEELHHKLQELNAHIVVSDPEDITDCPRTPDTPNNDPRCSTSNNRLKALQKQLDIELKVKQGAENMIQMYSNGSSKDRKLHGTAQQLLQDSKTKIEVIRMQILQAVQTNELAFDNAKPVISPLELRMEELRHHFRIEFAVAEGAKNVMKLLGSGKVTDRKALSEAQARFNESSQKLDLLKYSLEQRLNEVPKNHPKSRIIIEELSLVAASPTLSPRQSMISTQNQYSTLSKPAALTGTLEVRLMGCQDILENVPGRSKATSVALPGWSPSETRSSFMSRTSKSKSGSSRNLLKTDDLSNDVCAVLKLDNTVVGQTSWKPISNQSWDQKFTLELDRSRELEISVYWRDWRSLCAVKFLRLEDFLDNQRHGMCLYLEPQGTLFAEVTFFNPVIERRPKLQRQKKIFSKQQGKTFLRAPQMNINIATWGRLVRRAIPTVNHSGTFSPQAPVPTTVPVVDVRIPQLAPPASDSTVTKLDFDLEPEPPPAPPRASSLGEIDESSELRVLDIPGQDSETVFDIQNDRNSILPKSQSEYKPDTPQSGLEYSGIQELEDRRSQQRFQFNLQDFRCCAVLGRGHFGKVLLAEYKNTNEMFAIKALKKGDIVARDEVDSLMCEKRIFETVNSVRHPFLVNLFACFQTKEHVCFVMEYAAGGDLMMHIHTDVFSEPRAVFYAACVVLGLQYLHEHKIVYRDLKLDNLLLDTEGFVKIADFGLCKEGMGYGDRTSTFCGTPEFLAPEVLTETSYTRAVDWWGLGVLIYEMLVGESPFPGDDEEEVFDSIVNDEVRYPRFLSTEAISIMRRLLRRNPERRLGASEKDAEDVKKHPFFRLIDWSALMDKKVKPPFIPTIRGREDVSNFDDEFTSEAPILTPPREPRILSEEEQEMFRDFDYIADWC
Sequence of Receptor tyrosine-protein kinase erbB-2 (P04626 whole entry): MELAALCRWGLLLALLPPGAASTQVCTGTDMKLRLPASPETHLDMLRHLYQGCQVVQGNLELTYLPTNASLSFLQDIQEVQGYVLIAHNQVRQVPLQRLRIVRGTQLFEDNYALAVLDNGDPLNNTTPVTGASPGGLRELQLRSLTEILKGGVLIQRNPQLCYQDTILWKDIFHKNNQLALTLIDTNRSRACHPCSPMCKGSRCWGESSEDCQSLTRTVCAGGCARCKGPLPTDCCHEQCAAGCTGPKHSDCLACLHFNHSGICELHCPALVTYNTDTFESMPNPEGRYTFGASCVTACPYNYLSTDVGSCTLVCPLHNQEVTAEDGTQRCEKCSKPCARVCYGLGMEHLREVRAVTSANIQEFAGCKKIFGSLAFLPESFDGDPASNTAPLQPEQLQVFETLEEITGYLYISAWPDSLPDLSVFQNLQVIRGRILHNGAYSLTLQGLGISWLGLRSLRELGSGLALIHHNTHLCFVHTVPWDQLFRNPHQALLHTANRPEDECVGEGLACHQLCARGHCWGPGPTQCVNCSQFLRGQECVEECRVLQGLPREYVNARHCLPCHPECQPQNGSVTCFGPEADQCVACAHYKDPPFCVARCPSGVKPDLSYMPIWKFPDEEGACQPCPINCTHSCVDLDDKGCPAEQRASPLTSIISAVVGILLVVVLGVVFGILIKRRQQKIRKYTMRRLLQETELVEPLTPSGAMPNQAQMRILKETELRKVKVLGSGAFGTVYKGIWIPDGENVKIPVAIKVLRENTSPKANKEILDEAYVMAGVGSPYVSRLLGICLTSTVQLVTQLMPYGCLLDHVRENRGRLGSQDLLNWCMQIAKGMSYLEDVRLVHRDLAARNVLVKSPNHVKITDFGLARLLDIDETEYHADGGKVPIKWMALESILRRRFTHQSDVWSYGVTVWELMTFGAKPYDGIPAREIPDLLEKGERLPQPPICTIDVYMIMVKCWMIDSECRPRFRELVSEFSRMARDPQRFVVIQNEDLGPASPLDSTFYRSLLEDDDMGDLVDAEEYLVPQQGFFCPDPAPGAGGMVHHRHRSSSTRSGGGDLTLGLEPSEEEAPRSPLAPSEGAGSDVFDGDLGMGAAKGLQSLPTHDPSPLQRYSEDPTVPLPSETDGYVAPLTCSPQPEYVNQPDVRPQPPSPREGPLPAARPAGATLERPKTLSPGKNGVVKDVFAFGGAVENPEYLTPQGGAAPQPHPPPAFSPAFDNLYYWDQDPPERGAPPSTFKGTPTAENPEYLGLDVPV

IC50 [1]: > 10 µM
half-life [3]: 9.3 h
IC50 (Cytochrome P450 2D6): > 10 µM
half-life [4]: 4.3 h
IC50 [5]: > 10 µM
IC50 [6]: > 10 µM
IC50 [8]: > 10 µM
IC50 [9]: > 10 µM
AUC/dose (Tumour): 4.8 nmol·h/g
IC50 [10]: > 10 µM
IC50 [11]: > 10 µM
IC50 (Focal adhesion kinase 1): > 10 µM
IC50 [12]: > 10 µM
IC50 [13]: > 10 µM
bioavailability [14]: 51%
half-life [15]: 4.5 h
QH (Rattus norvegicus [17]): 55 mL/min/kg
Compound: CCN1CCN(c2ccc(Nc3cc(N(C)C(=O)Nc4c(Cl)c(OC)cc(OC)c4Cl)ncn3)cc2)CC1.O=P(O)(O)O [INFIGRATINIB PHOSPHATE]
inhibition (Rattus norvegicus [2]): Active
IC50 (RT-4): 0.03 µM
inhibition (RT-112): Active
Activity (Rattus norvegicus [7]): Non-toxic
inhibition (Rattus norvegicus [16]): Dose-dependent effect
